Assay results as given in ChEMBL document CHEMBL1129991, “Inhibition of uridine phosphorylase. Synthesis and structure-activity relationships of aryl-substituted 1-((2-hydroxyethoxy)methyl)-5-(3-phenoxybenzyl)uracil” (J Med Chem, 1997).

Test: Tested for inhibition of Uridine Phosphorylase (UrdPase) in murine liver
In short: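 Mouse liver enzyme in a radiochemical assay: [2-¹⁴C]uridine (170 µM, 7.1 µCi/µmol) converted to [2-¹⁴C]uracil in 20 mM potassium phosphate pH 8.0, 1 mM EDTA, 1 mM dithiothreitol, with or without inhibitor. Incubated 30 min at 37 °C, stopped by heating 1 min at 100 °C. Uridine and uracil separated by TLC. Enzyme amount set to give 10% conversion uninhibited.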

| SMILES | IC50 [nM] |
| --- | --- |
| O=c1[nH]c(=O)n(COC(CO)CO)cc1Cc1cccc(Oc2cccc(F)c2)c1 | 8.2 |
| O=c1[nH]c(=O)n(COC(CO)CO)cc1Cc1cccc(Oc2ccc(F)cc2)c1 | 22 |
| O=c1[nH]c(=O)n(COCCO)cc1Cc1cccc(Oc2ccccc2)c1 | 14 |
| O=c1[nH]c(=O)n(COC(CO)CO)cc1Cc1cccc(Oc2ccccc2)c1 | 10 |
| O=c1[nH]c(=O)n(COCCO)cc1Cc1cccc(Oc2ccc(Cl)cc2)c1 | 84 |
| COc1cccc(Oc2cccc(Cc3cn(COCCO)c(=O)[nH]c3=O)c2)c1 | 31 |
| O=c1[nH]c(=O)n(COCCO)cc1Cc1cccc(Oc2cccc(Cl)c2)c1 | 15 |
| O=c1[nH]c(=O)n(COCCO)cc1Cc1cccc(Oc2ccc(F)cc2)c1 | 98 |
| O=c1[nH]c(=O)n(COC(CO)CO)cc1Cc1cccc(Oc2cccc(Cl)c2)c1 | 1.4 |
| N#Cc1cccc(Oc2cccc(Cc3cn(COCCO)c(=O)[nH]c3=O)c2)c1 | 5.9 |
| COc1ccc(Oc2cccc(Cc3cn(COCCO)c(=O)[nH]c3=O)c2)cc1 | 210 |
| O=c1[nH]c(=O)n(COCCO)cc1Cc1cccc(Oc2cccc(F)c2)c1 | 14 |
| Cc1cccc(Oc2cccc(Cc3cn(COCCO)c(=O)[nH]c3=O)c2)c1 | 13 |
| O=c1[nH]c(=O)n(COCCO)cc1Cc1cccc(Oc2cccc(C(F)(F)F)c2)c1 | 32 |
